Experimental data from ChEMBL document CHEMBL4138301, “Discovery of Tetralones as Potent and Selective Inhibitors of Acyl-CoA:Diacylglycerol Acyltransferase 1” (ACS Med Chem Lett, 2018).
In brackets after ≈: the same amount, converted by molar mass. One block for each compound: values may come before it.

Key:
[1] = tested on: Salmonella typhimurium; assay: Mutagenicity in Salmonella typhimurium TA1535 in presence of S9 fraction by Ames test; format: toxicity, organism-based; details: salmonella enterica subsp. enterica serovar typhimurium
[2] = tested on: Salmonella typhimurium; assay: Mutagenicity in Salmonella typhimurium TA1537 in presence of S9 fraction by Ames test; format: toxicity, organism-based; details: salmonella enterica subsp. enterica serovar typhimurium
[3] = tested on: Salmonella typhimurium; assay: Mutagenicity in Salmonella typhimurium TA98 in presence of S9 fraction by Ames test; format: toxicity, organism-based; details: salmonella enterica subsp. enterica serovar typhimurium
[4] = tested on: Salmonella typhimurium; assay: Mutagenicity in Salmonella typhimurium TA100 in presence of S9 fraction by Ames test; format: toxicity, organism-based; details: salmonella enterica subsp. enterica serovar typhimurium
[5] = tested on: Escherichia coli; assay: Mutagenicity in Escherichia coli WP2uvrA in presence of S9 fraction by Ames test; format: toxicity, organism-based
[6] = tested on: Salmonella typhimurium; assay: Mutagenicity in Salmonella typhimurium TA1535 in absence of S9 fraction by Ames test; format: toxicity, organism-based; details: salmonella enterica subsp. enterica serovar typhimurium
[7] = tested on: Salmonella typhimurium; assay: Mutagenicity in Salmonella typhimurium TA1537 in absence of S9 fraction by Ames test; format: toxicity, organism-based; details: salmonella enterica subsp. enterica serovar typhimurium
[8] = tested on: Salmonella typhimurium; assay: Mutagenicity in Salmonella typhimurium TA98 in absence of S9 fraction by Ames test; format: toxicity, organism-based; details: salmonella enterica subsp. enterica serovar typhimurium
[9] = tested on: Salmonella typhimurium; assay: Mutagenicity in Salmonella typhimurium TA100 in absence of S9 fraction by Ames test; format: toxicity, organism-based; details: salmonella enterica subsp. enterica serovar typhimurium
[10] = tested on: Escherichia coli; assay: Mutagenicity in Escherichia coli WP2uvrA in absence of S9 fraction by Ames test; format: toxicity, organism-based
[11] = Kinetic solubility of the compound in pION buffer at pH 7.4 measured after 18 hrs; format: physicochemical; details: read-out: Kinetic_solubility
[12] = Oral bioavailability in Sprague-Dawley rat at 2 mg/kg; format: ADME, organism-based; details: in vivo
In short: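 Male animals, n = 3 per species: C57BL/6J mouse at 2.2 mg/kg IV and 2.7 mg/kg PO; Sprague–Dawley rat at 1 mg/kg IV and 2 mg/kg PO; Beagle dog at 1.8 mg/kg IV and 5.3 mg/kg PO. Plasma clearance, Vss, IV half-life and oral %F were derived from the plasma profiles.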

[13] = biological target: T1, Diacylglycerol O-acyltransferase 1 (Mus musculus) (UniProt Q9Z2A7); assay: Inhibition of DGAT1 in mouse C2C12 cells at 300 nM using [14C] oleic acid as substrate measured after 20 mins by phosphorimaging method relative to control; format: cell-based
T1 sequence (whole entry): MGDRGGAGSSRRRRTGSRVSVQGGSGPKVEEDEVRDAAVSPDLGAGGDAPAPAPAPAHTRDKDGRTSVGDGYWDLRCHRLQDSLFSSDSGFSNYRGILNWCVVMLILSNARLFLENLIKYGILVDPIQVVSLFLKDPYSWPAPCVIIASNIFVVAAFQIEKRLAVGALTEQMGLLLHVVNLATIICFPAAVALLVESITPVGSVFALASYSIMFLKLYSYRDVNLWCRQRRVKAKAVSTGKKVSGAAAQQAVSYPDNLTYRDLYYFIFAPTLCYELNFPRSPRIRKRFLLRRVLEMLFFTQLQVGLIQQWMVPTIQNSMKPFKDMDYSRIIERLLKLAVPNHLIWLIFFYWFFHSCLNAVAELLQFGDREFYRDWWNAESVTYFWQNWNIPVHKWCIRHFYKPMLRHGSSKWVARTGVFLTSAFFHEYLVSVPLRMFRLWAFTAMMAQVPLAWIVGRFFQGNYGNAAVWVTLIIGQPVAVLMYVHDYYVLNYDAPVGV

SMILES: CCC1(CC(=O)O)CCc2cc(-c3ccc(N)cc3)ccc2C1=O (stereo not drawn)
Activity [1]: Toxic
Activity [2]: Toxic
Activity [3]: Toxic
Activity [4]: Toxic
Activity [5]: Toxic
Activity [6]: Toxic
Activity [7]: Toxic
Activity [8]: Toxic
Activity [9]: Toxic
Activity [10]: Toxic

SMILES: O=C(O)C[C@]1(CC(F)(F)F)CCc2cc(-c3cnc(NC(=O)Nc4cccc(C(F)(F)F)c4)cn3)ccc2C1=O
solubility kinetic at 18 h [11]: 56 µg/mL (≈ 98.9 µM)
bioavailability [12]: 25%

SMILES: COc1cccc(NC(=O)Nc2ccc(-c3ccc4c(c3)CCC(C)(CC(=O)O)C4=O)cc2)c1 (stereo not drawn)
solubility kinetic at 18 h [11]: 40 µg/mL (≈ 87.2 µM)

SMILES: CC1(CC(=O)O)CCc2cc(-c3ccc(NC(=O)Nc4cccc(F)c4)cc3)ccc2C1=O (stereo not drawn)
solubility kinetic at 18 h [11]: 13 µg/mL (≈ 29.1 µM)

SMILES: O=C(O)CC1(CC(F)(F)F)CCc2cc(-c3ccc(NC(=O)Nc4ccccc4)cc3)ccc2C1=O (stereo not drawn)
solubility kinetic at 18 h [11]: 30 µg/mL (≈ 60.4 µM)

SMILES: CC[C@@]1(CC(=O)O)CCc2cc(-c3ccc(NC(=O)Nc4ccc(F)c(F)c4)cc3Cl)ccc2C1=O
solubility kinetic at 18 h [11]: 125 µg/mL (≈ 244 µM)
bioavailability [12]: 51%

SMILES: O=C(O)CC1CCc2cc(-c3ccc(NC(=O)Nc4ccccc4)cc3)ccc2C1=O (stereo not drawn)
solubility kinetic at 18 h [11]: 58 µg/mL (≈ 140 µM)

Second part, the compound after the results:

solubility kinetic at 18 h [11]: 88 µg/mL (≈ 172 µM)
inhibition [13]: 27%
SMILES: CC[C@]1(CC(=O)O)CCc2cc(-c3ccc(NC(=O)Nc4cccc(C(F)(F)F)c4)cc3)ccc2C1=O

solubility kinetic at 18 h [11]: 0.4 µg/mL (≈ 0.839 µM)
SMILES: CC[C@]1(CC(=O)O)CCc2cc(-c3ccc(NC(=O)Nc4ccc(Cl)cc4)cc3)ccc2C1=O

solubility kinetic at 18 h [11]: 54 µg/mL (≈ 126 µM)
SMILES: CC1(CC(=O)O)CCc2cc(-c3ccc(NC(=O)Nc4ccccc4)cc3)ccc2C1=O (stereo not drawn)

solubility kinetic at 18 h [11]: 39 µg/mL (≈ 76.4 µM)
inhibition [13]: 62%
SMILES: CCC1(CC(=O)O)CCc2cc(-c3ccc(NC(=O)Nc4cccc(C(F)(F)F)c4)cc3)ccc2C1=O (racemic)

solubility kinetic at 18 h [11]: 36 µg/mL (≈ 78.9 µM)
SMILES: CCC1(CC(=O)O)CCc2cc(-c3ccc(NC(=O)Nc4ccc(C)cc4)cc3)ccc2C1=O (stereo not drawn)

solubility kinetic at 18 h [11]: 5 µg/mL (≈ 10.5 µM)
inhibition [13]: 83%
SMILES: CC[C@@]1(CC(=O)O)CCc2cc(-c3ccc(NC(=O)Nc4ccc(Cl)cc4)cc3)ccc2C1=O

solubility kinetic at 18 h [11]: 74 µg/mL (≈ 162 µM)
SMILES: CCCC1(CC(=O)O)CCc2cc(-c3ccc(NC(=O)Nc4ccccc4)cc3)ccc2C1=O (stereo not drawn)
